Measurements as given in ChEMBL document CHEMBL1938258, “Discovery and molecular docking of quinolyl-thienyl chalcones as anti-angiogenic agents targeting VEGFR-2 tyrosine kinase” (Bioorg Med Chem Lett, 2012).

Key:
[1] = target: Vascular endothelial growth factor receptor 2 (Homo sapiens, UniProt P35968); experiment: Inhibition of VEGFR-2 after 1 hr by fluorescence polarization assay
Method in brief: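 VEGFR kinase protein in a fluorescence polarization tyrosine kinase kit. Buffer was 20 mM HEPES pH 7.4, 5 mM MgCl2, 2 mM MnCl2, Na3VO4, ATP, 200 ng/mL enzyme and 1 ng/mL poly(Glu,Tyr) 4:1. After 1 h the reaction was stopped with 6 mM EDTA. Anti-phosphotyrosine antibody and PTK green tracer were added, and FP was read after 30 min at room temperature.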

[2] = test system: HUVEC; experiment: Antiangiogenic activity against VEGF-stimulated HUVEC cells after 72 hrs by BrdU method; format: functional, cell-based; settings: Homo sapiens
Method in brief: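 HUVEC grown overnight at 37 °C, 5% CO2 in 5% FBS medium on type 1 collagen-coated plates. Medium replaced by serum-free medium with graded inhibitor concentrations, then VEGF (10 ng/ml) added 30 min later. Cells incubated a further 72 h, with BrdU present for the last 18–24 h. IC50 taken as K from the fit y = Vmax(1 − x/(K+x)).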

Vascular endothelial growth factor receptor 2, sequence (P35968 whole entry): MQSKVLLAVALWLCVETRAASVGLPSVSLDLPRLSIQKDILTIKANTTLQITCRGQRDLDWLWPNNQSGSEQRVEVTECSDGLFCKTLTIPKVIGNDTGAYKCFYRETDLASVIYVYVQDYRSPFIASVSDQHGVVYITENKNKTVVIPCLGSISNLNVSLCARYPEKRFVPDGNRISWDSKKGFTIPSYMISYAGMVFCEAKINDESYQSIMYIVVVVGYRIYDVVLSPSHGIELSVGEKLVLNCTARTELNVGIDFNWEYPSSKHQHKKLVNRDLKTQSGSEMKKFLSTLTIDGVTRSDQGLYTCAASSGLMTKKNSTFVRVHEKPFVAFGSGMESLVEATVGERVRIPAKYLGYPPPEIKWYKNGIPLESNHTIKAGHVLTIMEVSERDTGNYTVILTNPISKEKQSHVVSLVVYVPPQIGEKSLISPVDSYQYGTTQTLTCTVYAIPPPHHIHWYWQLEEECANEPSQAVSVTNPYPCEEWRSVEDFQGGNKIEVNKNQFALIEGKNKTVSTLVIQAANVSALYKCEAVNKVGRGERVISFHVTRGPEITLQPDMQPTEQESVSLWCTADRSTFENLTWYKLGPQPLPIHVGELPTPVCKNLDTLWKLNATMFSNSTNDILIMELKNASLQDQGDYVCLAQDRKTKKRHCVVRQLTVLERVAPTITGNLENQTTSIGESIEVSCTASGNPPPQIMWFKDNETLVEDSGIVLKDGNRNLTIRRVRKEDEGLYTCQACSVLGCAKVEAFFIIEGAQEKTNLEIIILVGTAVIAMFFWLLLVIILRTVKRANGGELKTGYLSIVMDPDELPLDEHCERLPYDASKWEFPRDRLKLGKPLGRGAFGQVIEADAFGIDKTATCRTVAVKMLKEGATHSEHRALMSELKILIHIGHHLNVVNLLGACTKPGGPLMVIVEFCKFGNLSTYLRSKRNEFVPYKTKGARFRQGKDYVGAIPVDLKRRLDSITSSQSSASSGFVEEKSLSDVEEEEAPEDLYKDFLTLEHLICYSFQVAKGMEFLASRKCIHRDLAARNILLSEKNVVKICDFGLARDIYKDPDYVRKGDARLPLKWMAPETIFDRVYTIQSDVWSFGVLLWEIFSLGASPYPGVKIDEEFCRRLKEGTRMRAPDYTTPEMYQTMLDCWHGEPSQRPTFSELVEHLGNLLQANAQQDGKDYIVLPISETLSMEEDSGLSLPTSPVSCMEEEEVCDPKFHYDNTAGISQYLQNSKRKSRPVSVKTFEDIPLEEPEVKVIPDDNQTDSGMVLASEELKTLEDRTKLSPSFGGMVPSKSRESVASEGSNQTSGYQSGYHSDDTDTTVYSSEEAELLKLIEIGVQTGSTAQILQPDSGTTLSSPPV

| SMILES | IC50 [1] [nM] | IC50 [2] [nM] |
| --- | --- | --- |
| Cc1csc(C(=O)/C=C/c2cc3cc(C)ccc3nc2Cl)c1 | 169 | 106 |
| Cc1ccc2nc(Cl)c(/C=C/C(=O)c3ccsc3)cc2c1 | 287 | 107 |
| Cc1ccc2nc(Cl)c(/C=C/C(=O)c3ccc(C)s3)cc2c1 | 176 | 128 |
| Cc1ccc2nc(Cl)c(/C=C/C(=O)c3cc(C)sc3C)cc2c1 | 453 | 229 |
| Cc1ccc2nc(Cl)c(/C=C/C(=O)c3sccc3Cl)cc2c1 | 87.1 | 37.5 |
| Cc1ccc2nc(Cl)c(/C=C/C(=O)c3cc(Cl)sc3Cl)cc2c1 | 81.4 | 26.2 |
| Cc1ccc2nc(Cl)c(/C=C/C(=O)c3ccc(Br)s3)cc2c1 | 113 | 88.4 |
| Cc1ccc2cc(/C=C/C(=O)c3ccsc3)c(Cl)nc2c1 | 208 | 107 |
| Cc1csc(C(=O)/C=C/c2cc3ccc(C)cc3nc2Cl)c1 | 139 | 98.9 |
| Cc1ccc2cc(/C=C/C(=O)c3ccc(C)s3)c(Cl)nc2c1 | 130 | 102 |
| Cc1ccc2cc(/C=C/C(=O)c3ccc(Cl)s3)c(Cl)nc2c1 | 92.2 | 49.5 |
| Cc1ccc2cc(/C=C/C(=O)c3cc(Cl)sc3Cl)c(Cl)nc2c1 | 73.4 | 21.8 |
| Cc1ccc2cc(/C=C/C(=O)c3sccc3Br)c(Cl)nc2c1 | 112 | 61.9 |
| Cc1ccc2cc(/C=C/C(=O)c3ccc(Br)s3)c(Cl)nc2c1 | 104 | 83.6 |
| Cc1ccsc1C(=O)/C=C/c1cc2cccc(C)c2nc1Cl | 267 | 189 |
| Cc1csc(C(=O)/C=C/c2cc3cccc(C)c3nc2Cl)c1 | 233 | 153 |
| Cc1ccc(C(=O)/C=C/c2cc3cccc(C)c3nc2Cl)s1 | 262 | 145 |
| Cc1cc(C(=O)/C=C/c2cc3cccc(C)c3nc2Cl)c(C)s1 | > 1000 | – |
| Cc1cccc2cc(/C=C/C(=O)c3sccc3Cl)c(Cl)nc12 | 130 | 91.5 |
| Cc1cccc2cc(/C=C/C(=O)c3ccc(Cl)s3)c(Cl)nc12 | 189 | 116 |
| Cc1cccc2cc(/C=C/C(=O)c3cc(Cl)sc3Cl)c(Cl)nc12 | 358 | 295 |
| Cc1cccc2cc(/C=C/C(=O)c3ccc(Br)s3)c(Cl)nc12 | 367 | 243 |
| Cc1cccc2cc(/C=C/C(=O)c3ccc(I)s3)c(Cl)nc12 | 482 | 284 |

Further lines, with some results ahead:

| IC50 [1] [nM] | SMILES | IC50 [2] [nM] |
| --- | --- | --- |
| 185 | Cc1ccc2nc(Cl)c(/C=C/C(=O)c3sccc3C)cc2c1 | 127 |
| 107 | Cc1ccc2nc(Cl)c(/C=C/C(=O)c3ccc(Cl)s3)cc2c1 | 59.4 |
| 129 | Cc1ccc2nc(Cl)c(/C=C/C(=O)c3sccc3Br)cc2c1 | 61.9 |
| 154 | Cc1ccc2nc(Cl)c(/C=C/C(=O)c3ccc(I)s3)cc2c1 | 129 |
| 157 | Cc1ccc2cc(/C=C/C(=O)c3sccc3C)c(Cl)nc2c1 | 124 |
| 561 | Cc1ccc2cc(/C=C/C(=O)c3cc(C)sc3C)c(Cl)nc2c1 | 294 |
| 82.7 | Cc1ccc2cc(/C=C/C(=O)c3sccc3Cl)c(Cl)nc2c1 | 34 |
| 148 | Cc1ccc2cc(/C=C/C(=O)c3ccc(I)s3)c(Cl)nc2c1 | 135 |
| 389 | Cc1cccc2cc(/C=C/C(=O)c3ccsc3)c(Cl)nc12 | 291 |
| 313 | Cc1cccc2cc(/C=C/C(=O)c3sccc3Br)c(Cl)nc12 | 187 |
